Assay results taken from ChEMBL document CHEMBL2163245 (J Med Chem, 2012).
Activity calls are given as the source filed them. No cut-off for these calls is given here.

Columns and labels:
[1] = test system: Plasma; test: Fraction unbound in rat plasma; type: ADME, cell-free
[2] = test system: Brain; test: Fraction unbound in rat brain homogenate; type: ADME, tissue-based
[3] = Drug uptake in Sprague-Dawley rat brain at 10 mg/kg, ip after 1 hr by LC/MS analysis; type: ADME, organism-based; set-up: dose 10 mg/kg, route intraperitoneal; settings: read-out: Drug uptake
How it was run: (§1)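 Male Sprague-Dawley rats (250 g) dosed 10 mg/kg i.p., formulated 3 mg/mL in 10% Tween 80/sterile water. Blood (cardiac puncture) and brain taken at 1 h. Brain washed in cold PBS, frozen, homogenized 1:3 (w/w) in 70:30 isopropanol:water. Plasma and homogenate precipitated with acetonitrile containing carbamazepine internal standard, diluted 1:1 with water, quantified by ESI LC/MS/MS using MRM in positive mode.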

[4] = Plasma concentration in Sprague-Dawley rat at 10 mg/kg, ip after 1 hr by LC.MS analysis; type: ADME, organism-based; set-up: dose 10 mg/kg, route intraperitoneal; how it was run: as §1
[5] = target: Voltage-gated inwardly rectifying potassium channel KCNH2 (Homo sapiens, UniProt Q12809); test: Inhibition of human ERG
[6] = Inhibition of KATP
[7] = Inhibition of N-type calcium channel at 10 uM
[8] = Inhibition of L-type calcium channel at 10 uM
[9] = target: Melatonin receptor type 1A (Homo sapiens) (UniProt P48039); test: Inhibition of human MT1 at 10 uM
[10] = target: T1, Potassium voltage-gated channel subfamily KQT member 4 (Homo sapiens, UniProt P56696); test: Antagonist activity at KCNQ4 expressed in CHO cells incubated for 3 mins by automated patch clamp assay; type: functional, cell-based
T1 sequence (P56696 whole entry): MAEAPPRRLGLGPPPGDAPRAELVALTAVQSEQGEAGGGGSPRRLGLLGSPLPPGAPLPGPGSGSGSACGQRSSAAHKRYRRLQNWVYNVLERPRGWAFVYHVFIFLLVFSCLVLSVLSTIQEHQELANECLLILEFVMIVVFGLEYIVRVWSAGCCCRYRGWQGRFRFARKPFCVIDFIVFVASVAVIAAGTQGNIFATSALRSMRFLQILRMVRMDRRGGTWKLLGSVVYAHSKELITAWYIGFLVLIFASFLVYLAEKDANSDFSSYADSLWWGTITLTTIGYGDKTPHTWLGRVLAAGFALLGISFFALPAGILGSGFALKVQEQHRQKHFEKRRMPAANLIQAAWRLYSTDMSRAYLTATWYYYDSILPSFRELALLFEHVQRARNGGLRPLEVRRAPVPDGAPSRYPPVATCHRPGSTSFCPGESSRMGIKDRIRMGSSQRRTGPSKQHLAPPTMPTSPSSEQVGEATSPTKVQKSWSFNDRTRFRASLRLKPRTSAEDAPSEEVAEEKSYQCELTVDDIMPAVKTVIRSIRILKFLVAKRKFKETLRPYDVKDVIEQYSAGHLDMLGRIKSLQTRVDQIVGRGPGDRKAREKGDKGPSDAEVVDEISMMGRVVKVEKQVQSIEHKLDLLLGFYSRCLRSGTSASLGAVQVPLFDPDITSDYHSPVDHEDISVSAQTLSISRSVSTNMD
How it was run: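 Population patch clamp on CHO cells stably expressing KCNQ4, freshly dislodged at 7,000 cells/well in extracellular solution (mM: 137 NaCl, 4 KCl, 1 MgCl2, 1.8 CaCl2, 10 HEPES, 10 glucose, pH 7.4). Cells were perforated with 50 μg/ml amphotericin B, held at -70 mV, and stepped to +40 mV. Current was measured at +40 mV before and after 3 min compound exposure and expressed as percent change in the same well.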

[11] = target: Voltage-gated potassium channel, KQT; KCNQ2(Kv7.2)/KCNQ3(Kv7.3) (Homo sapiens, UniProt O43525+O43526); test: Antagonist activity at KCNQ2/Q3 expressed in CHO cells incubated for 3 mins by automated patch clamp assay
[12] = target: T2, Potassium voltage-gated channel subfamily KQT member 1 (Homo sapiens, UniProt P51787); test: Antagonist activity at KCNQ1 expressed in CHO cells incubated for 3 mins by automated patch clamp assay
T2 sequence (P51787 whole entry): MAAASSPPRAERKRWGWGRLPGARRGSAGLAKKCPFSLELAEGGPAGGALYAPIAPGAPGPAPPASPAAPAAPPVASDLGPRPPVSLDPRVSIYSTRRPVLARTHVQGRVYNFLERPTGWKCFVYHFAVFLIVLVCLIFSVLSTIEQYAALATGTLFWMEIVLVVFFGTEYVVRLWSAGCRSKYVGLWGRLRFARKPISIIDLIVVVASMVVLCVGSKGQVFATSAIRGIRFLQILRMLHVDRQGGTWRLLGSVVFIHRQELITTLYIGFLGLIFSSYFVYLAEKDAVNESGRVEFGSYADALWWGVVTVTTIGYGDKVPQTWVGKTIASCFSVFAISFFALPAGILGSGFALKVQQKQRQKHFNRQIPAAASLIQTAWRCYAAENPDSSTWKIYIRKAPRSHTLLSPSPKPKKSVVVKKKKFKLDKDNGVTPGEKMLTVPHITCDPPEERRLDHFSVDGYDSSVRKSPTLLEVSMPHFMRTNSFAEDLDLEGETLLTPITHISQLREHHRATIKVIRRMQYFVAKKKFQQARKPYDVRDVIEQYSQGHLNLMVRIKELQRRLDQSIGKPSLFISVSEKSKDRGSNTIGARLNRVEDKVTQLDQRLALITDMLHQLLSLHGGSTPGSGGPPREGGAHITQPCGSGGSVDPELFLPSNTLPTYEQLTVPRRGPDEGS

[13] = target: Voltage-gated potassium channel, IKs; KCNQ1(Kv7.1)/KCNE1(MinK) (Homo sapiens, UniProt P15382+P51787); test: Antagonist activity at KCNQ1/E1 expressed in CHO cells incubated for 3 mins by automated patch clamp assay
[14] = target: Potassium voltage-gated channel subfamily KQT member 2 (Homo sapiens, UniProt O43526); test: Antagonist activity at KCNQ2 expressed in CHO cells incubated for 3 mins by automated patch clamp assay; type: functional, cell-based
[15] = target: Cytochrome P450 2D6 (Homo sapiens, UniProt P10635)
[16] = target: Cytochrome P450 2C9 (Homo sapiens, UniProt P11712)
[17] = target: T3, Cytochrome P450 1A2 (Homo sapiens, UniProt P05177)
T3 sequence (P05177 whole entry): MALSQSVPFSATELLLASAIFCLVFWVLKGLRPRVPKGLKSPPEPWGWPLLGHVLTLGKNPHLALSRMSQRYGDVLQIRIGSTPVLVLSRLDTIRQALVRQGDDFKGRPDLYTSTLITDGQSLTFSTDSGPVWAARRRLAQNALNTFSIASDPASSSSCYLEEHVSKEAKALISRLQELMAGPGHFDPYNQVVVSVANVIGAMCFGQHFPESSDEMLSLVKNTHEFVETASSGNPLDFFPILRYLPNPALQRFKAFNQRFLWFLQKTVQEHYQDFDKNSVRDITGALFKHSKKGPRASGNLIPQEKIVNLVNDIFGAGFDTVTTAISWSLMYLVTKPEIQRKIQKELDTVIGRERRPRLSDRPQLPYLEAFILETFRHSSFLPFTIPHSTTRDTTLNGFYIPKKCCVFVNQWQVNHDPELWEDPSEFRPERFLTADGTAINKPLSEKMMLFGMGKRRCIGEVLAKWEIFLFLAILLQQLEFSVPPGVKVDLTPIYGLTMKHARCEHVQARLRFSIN

Sequence of Voltage-gated inwardly rectifying potassium channel KCNH2 (Q12809 whole entry): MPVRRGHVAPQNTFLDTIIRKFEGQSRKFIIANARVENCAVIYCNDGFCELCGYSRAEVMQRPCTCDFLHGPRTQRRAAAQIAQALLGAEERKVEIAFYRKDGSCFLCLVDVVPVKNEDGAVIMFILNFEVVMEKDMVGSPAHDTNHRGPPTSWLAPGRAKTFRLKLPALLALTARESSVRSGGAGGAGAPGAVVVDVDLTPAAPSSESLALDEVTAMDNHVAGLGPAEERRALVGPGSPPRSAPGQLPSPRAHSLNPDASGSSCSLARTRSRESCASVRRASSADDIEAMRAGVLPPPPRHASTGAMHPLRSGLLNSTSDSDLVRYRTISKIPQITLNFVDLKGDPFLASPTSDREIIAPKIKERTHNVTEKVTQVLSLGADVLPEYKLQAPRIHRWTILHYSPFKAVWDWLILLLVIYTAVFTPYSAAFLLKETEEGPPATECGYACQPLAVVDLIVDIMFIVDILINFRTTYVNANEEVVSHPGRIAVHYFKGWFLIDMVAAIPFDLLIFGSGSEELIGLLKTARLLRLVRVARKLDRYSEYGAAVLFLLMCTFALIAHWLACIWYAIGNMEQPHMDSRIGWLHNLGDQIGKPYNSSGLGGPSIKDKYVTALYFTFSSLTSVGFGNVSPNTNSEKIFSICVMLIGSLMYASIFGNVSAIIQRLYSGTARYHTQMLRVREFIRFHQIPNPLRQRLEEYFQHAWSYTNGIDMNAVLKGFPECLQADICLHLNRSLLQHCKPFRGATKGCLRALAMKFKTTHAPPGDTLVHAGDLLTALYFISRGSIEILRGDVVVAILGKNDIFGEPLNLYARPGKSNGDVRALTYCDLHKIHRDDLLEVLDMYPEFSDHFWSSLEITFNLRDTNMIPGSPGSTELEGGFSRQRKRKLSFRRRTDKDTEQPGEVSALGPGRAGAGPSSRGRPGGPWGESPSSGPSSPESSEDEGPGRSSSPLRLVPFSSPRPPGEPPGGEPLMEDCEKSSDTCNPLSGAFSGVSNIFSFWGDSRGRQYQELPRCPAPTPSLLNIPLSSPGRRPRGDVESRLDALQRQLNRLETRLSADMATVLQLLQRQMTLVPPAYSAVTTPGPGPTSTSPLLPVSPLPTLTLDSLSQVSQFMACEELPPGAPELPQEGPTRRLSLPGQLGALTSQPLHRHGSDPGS
Sequence of Melatonin receptor type 1A (Homo sapiens) (P48039 whole entry): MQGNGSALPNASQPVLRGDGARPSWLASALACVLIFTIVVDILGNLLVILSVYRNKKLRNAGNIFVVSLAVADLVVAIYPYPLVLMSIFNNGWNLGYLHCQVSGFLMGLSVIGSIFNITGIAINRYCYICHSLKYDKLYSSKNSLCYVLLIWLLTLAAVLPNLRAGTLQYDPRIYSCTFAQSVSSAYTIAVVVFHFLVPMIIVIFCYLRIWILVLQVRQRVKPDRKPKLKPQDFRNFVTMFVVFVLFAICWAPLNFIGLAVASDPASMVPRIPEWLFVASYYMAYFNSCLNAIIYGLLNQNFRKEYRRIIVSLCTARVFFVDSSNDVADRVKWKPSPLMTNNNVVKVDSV
Sequence of Cytochrome P450 2D6 (P10635 whole entry): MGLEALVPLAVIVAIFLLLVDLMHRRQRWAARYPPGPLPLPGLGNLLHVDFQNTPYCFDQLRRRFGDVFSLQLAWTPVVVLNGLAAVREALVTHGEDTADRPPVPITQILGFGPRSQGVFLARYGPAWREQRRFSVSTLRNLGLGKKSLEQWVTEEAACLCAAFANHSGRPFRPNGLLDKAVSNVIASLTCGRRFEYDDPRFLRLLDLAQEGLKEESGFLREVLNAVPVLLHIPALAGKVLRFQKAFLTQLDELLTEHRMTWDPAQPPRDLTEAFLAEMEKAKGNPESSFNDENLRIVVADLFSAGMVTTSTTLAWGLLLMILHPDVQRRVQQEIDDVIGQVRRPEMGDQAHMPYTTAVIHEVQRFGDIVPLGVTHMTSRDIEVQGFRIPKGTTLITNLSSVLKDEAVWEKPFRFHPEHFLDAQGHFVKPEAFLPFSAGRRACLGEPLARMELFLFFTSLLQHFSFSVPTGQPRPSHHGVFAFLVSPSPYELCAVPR
Sequence of Cytochrome P450 2C9 (P11712 whole entry): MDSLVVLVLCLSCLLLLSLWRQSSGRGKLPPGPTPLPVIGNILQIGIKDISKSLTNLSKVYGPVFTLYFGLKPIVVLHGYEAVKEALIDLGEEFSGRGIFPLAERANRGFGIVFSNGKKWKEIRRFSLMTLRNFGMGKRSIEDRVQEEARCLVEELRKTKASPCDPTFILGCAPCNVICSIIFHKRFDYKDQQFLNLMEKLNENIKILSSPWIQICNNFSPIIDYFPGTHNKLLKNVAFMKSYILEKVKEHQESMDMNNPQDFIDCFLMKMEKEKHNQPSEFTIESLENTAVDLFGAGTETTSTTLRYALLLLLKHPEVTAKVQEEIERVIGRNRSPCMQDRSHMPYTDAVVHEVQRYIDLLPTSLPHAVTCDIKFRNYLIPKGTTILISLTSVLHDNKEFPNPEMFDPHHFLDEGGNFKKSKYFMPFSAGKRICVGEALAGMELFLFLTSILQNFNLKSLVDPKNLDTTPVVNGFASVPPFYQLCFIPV
Sequence of Potassium voltage-gated channel subfamily KQT member 2 (O43526 whole entry): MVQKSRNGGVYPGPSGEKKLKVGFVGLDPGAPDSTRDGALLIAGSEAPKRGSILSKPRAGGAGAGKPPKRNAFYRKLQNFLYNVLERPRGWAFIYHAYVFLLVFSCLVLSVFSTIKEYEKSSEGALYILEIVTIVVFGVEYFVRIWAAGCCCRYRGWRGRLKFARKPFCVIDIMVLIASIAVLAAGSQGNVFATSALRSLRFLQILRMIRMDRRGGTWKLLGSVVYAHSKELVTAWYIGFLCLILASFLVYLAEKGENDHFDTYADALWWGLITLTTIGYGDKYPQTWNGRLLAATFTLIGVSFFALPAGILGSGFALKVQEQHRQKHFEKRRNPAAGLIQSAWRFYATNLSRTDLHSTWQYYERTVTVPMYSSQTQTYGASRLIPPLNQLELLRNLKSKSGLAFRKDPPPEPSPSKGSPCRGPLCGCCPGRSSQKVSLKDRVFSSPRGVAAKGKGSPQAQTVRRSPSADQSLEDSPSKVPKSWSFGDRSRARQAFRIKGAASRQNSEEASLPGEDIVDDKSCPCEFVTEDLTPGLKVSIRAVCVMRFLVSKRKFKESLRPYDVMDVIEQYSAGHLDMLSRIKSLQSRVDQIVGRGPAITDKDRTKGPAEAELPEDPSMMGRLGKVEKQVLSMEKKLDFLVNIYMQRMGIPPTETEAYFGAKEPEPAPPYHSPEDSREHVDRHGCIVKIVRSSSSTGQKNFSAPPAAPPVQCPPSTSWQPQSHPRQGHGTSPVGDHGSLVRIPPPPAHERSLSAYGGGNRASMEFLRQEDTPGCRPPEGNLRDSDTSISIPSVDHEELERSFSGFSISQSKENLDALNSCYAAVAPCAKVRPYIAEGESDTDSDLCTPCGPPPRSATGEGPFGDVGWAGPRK
Sequence of Voltage-gated potassium channel, KQT; KCNQ2(Kv7.2)/KCNQ3(Kv7.3) (O43526 whole entry): as above
Sequence of Voltage-gated potassium channel, KQT; KCNQ2(Kv7.2)/KCNQ3(Kv7.3) (O43525 whole entry): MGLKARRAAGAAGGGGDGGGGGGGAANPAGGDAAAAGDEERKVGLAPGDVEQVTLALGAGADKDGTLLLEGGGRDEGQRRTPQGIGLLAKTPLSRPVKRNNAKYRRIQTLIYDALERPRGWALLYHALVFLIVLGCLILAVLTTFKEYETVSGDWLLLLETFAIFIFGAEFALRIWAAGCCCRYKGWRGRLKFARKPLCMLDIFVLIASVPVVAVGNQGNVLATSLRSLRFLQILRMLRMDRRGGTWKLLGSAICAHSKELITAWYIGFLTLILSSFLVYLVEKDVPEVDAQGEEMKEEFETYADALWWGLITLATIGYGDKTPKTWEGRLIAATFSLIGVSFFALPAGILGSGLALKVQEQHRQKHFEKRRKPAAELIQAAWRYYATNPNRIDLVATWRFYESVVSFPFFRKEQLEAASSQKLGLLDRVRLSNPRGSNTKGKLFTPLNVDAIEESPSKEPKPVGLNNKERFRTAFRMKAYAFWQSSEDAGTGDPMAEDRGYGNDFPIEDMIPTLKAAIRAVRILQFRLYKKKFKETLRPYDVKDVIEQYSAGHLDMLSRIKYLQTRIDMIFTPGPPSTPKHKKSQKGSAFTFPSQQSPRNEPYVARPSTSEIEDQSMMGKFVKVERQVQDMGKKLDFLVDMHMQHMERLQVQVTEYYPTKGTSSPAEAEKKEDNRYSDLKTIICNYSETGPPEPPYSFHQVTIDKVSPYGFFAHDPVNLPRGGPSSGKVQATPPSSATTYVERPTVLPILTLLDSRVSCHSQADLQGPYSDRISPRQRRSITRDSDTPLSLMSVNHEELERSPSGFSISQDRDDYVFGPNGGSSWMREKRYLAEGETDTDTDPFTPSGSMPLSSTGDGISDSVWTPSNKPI

For `CC[C@H](C(=O)Nc1ccccc1N1CCCC1)c1ccccc1`, the Fu [1] was 0.6%, the Fu [2] was 0.3% and the concentration at 1 h [3] was 208 ng/g. For the same compound, the concentration at 1 h [4] was 116 ng/mL, the “inhibition (INH)” value [5] was “Not Active” and the inhibition [6] was “inactive”. The inhibition [7] was “inactive”, the inhibition [8] was “inactive” and the inhibition [9] was 61%. For the same compound, the IC50 [10] was 0.2 µM, the IC50 [11] was 0.12 µM and the IC50 [12] was 2.92 µM. The IC50 [13] was 8.12 µM, the IC50 [14] was 0.07 µM and the IC50 [15] was 19.9 µM. The IC50 [16] was 18.9 µM and the IC50 [17] was 6.1 µM.
